# Tests used:
# [1] = target: Sodium-dependent dopamine transporter (Homo sapiens, UniProt Q01959); assay: In vitro displacement of [3H]GBR-12935 from human dopamine transporter expressed in HEK293 cells; type: cell-based
# Summary of the method: (§1)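 Competitive binding using cloned human transporters expressed in HEK-293 cells. NET was labelled with [³H]nisoxetine and DAT with [³H]GBR12935, following a previously published procedure.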
# [2] = target: Sodium-dependent noradrenaline transporter (Homo sapiens, UniProt P23975); assay: In vitro displacement of [3H]nisoxetine from human norepinephrine transporter expressed in HEK293 cells; type: cell-based; summary of the method: as §1
# Sodium-dependent noradrenaline transporter, sequence (P23975 whole entry): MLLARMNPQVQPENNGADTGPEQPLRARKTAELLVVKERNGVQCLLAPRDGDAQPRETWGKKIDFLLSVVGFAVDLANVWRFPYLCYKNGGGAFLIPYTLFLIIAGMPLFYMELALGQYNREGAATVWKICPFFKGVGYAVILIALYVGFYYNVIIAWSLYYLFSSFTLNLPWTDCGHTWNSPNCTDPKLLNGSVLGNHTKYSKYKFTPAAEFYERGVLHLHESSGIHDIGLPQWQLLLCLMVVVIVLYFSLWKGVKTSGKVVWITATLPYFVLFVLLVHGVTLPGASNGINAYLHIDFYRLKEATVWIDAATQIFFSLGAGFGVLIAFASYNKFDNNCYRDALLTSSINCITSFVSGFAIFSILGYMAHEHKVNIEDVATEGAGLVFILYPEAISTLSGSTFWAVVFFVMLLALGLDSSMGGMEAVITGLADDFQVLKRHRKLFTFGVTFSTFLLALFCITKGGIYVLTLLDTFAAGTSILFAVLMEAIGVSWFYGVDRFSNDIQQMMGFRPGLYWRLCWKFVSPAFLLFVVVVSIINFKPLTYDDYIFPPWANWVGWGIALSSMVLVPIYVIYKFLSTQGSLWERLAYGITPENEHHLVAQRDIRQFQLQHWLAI
# Sodium-dependent dopamine transporter, sequence (Q01959 whole entry): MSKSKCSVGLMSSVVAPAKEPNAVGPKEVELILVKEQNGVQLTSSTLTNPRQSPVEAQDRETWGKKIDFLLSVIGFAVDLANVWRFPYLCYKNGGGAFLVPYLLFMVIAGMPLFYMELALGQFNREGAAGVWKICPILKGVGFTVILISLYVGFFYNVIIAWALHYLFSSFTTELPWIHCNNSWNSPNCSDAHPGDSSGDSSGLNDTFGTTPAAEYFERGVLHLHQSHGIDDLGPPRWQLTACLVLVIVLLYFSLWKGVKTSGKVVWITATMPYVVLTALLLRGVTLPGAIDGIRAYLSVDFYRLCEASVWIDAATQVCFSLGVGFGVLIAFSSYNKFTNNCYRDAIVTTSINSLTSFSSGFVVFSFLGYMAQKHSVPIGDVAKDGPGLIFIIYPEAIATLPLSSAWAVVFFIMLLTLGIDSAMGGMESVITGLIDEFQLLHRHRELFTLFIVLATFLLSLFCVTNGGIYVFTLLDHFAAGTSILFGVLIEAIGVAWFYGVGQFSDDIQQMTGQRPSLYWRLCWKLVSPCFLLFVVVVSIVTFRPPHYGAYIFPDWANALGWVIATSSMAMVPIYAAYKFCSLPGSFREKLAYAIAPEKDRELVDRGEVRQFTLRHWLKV
smiles,measurement,setting,value
C=CCNCc1ccccc1Sc1ccc(C)cc1N,Ki,[1],2.91 µM
same,Ki,[2],3.82 µM

# — ChEMBL document CHEMBL1145212, “Fluorinated diaryl sulfides as serotonin transporter ligands: synthesis, structure-activity relationship study, and in vivo evaluation of fluorine-18-labeled compounds as PET imaging agents” (J Med Chem, 2005)
